High-throughput results deposited in PubChem BioAssay by Broad Institute.
Rows were chosen to be rich in hits. Some 2.3% of all compounds tested hit in one or more screens of this group.
Cneo AK release: Cryptococcus neoformans lysis via adenylate kinase release; 0.2% of 360,000 active; C. neoformans lysis, adenylate kinase release luminescence, 4 h; normalised: neutral wells 0, clomiphene wells 100; lysis activity, % at 15 µM;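 active means mean lysis activity across replicates of at least 80%, whatever share of replicates individually reach that level; inactive means mean lysis activity below 80%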
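Material – log-phase Cryptococcus neoformans yeast cells · Input – 5 × 10^6 yeast cells/mL · Medium – fresh YPD growth medium · Doses – single compound concentration per well · Timing – static 4 h at 37 °C with compound, 1 h detection · Detection – adenylate kinase release luminescence · Read-out – signal increase indicating cell lysis · Control set – Clomiphene as positive lysis control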
ERp5 block: ERp5 (human) disulfide isomerase inhibition | inhibition, % at 9.99 µM | 0.05% of 350,000 active | Q15084 | ERp5 insulin aggregation, absorbance 650 nm, 90 min;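 active means mean replicate inhibition above about 25%, with every replicate also reaching it, limit read from the data, passing the limit was not always enough; inconclusive means only one of those two criteria met; inactive means neither criterion met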
Statin myotox sup: suppressors of simvastatin-induced myotoxicity in C2C12 myotubes; rescue of ATP level, % at 7.49 µM; 0.78% of 330,000 active; ATP luminescence, 48 h; scaled: DMSO 0, geranylgeraniol control 100;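 active means mean ATP rescue above about 67%, or every replicate alone reaching that limit, limit read from the data, passing the limit was not always enough; inconclusive means no clear call, values can overlap the other calls; inactive means mean under the limit and some replicate under it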;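 further: myotubes were challenged with 10 µM simvastatin during compound exposure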
F508del corr: CFTR F508del correction in bronchial cells. activity (quench increase), % at 7.58 µM. CFBE cells, YFP halide quenching; stimulated with forskolin plus potentiator P3; % fluorescence drop versus neutral controls. AID 720511. 0.36% of 350,000 active;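 active means mean added fluorescence quench of at least 8% versus neutral control, with both replicates also reaching 8%; inconclusive means only one of the mean or replicate conditions met; inactive means mean below 8% and not both replicates reaching 8%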;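 further: cells transiently co-express mutant CFTR-F508del with the halide-sensitive YFP; corrector assay measuring rescue of mutant channel to the surface after 24 h compound exposure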
PDI inh: blocks human protein disulfide isomerase activity | inhibition, % at 10 µM | P07237 | 0.052% of 350,000 active | PDI insulin aggregation turbidity, A650, 90 min;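 active means mean inhibition across replicates of 30% or more, whatever share of single replicates reach that level; inconclusive means mean inhibition below 30% while every single replicate reaches 30%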
Target sequence (P07237 whole entry, looked up): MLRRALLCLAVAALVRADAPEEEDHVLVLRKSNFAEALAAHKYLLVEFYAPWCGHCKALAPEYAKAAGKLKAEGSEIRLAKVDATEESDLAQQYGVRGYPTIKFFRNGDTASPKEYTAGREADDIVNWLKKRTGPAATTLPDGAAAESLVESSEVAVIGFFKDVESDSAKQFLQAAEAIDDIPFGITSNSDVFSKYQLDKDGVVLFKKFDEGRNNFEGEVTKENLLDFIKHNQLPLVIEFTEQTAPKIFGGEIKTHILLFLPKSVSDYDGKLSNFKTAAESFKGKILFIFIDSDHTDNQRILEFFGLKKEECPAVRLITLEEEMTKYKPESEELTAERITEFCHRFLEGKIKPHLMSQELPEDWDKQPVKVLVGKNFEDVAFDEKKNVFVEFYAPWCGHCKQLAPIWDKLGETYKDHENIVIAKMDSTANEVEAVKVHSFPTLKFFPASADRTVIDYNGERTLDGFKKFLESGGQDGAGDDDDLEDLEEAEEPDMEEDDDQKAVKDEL
DENV2 CPE: DENV2-induced cell death inhibition; 1.7% of 350,000 active; CPE inhibition, % at 9.99 µM; DENV2-infected cells, cytopathic effect rescue, plate reader; AID 651640; in the data active means CPE inhibition above about 20%, passing the limit was not always enough; inconclusive means no clear call, values can overlap the other calls; tested in BHK-21 cells;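 further: 0% = median of neutral control wells and 100% = median of positive control wells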
Starred values were filed as active, the others as inactive; ! = a repeat was not active.

Results for C[C@@H]1CN([C@H](C)CO)S(=O)(=O)c2ccc(-c3cccc(F)c3)cc2O[C@H]1CN(C)S(C)(=O)=O ?
Cneo AK release: -6; ERp5 block: 3; Statin myotox sup: -51; DENV2 CPE: 1

What do the screens show for `CCOC(=O)C1CCN(C(=O)C2CC(=O)N(c3ccc4c(c3)OCCO4)C2)CC1` (stereo not given)?
Cneo AK release: -1; ERp5 block: 4; Statin myotox sup: 3; F508del corr: 0; PDI inh: 3; DENV2 CPE: 61*

How did N#C[C@@H]1[C@H](c2ccc(-c3ccccc3F)cc2)[C@H](CO)N1C(=O)C1CC1 do in these assays?
Cneo AK release: -2; ERp5 block: 1; Statin myotox sup: 0; F508del corr: 4; DENV2 CPE: 87*

What do the screens show for `CCCNC(=O)C[C@@H]1C[C@H]2c3cc(NC(=O)NC4CCCC4)ccc3O[C@H]2[C@H](CO)O1`?
Cneo AK release: 3; ERp5 block: 2; Statin myotox sup: 3; F508del corr: -2; DENV2 CPE: 17

Results for CC(OC(=O)c1cccs1)C(=O)NC1CCCCC1C (stereo not given) ?
Cneo AK release: 4; ERp5 block: 5; Statin myotox sup: 1; F508del corr: 29*; PDI inh: -2; DENV2 CPE: 2

Results for Cc1ccccc1-c1ccc(C2[C@@H]3CN(C(=O)c4cnccn4)C[C@H]2N3)cc1 (stereo not given in full) ?
F508del corr: -1; DENV2 CPE: 29*!

What do the screens show for `CCOC(=O)/C=C(\C)Nc1cc(C)nn1-c1ccccc1`?
Cneo AK release: 0; Statin myotox sup: 127*; PDI inh: 2

What do the screens show for `Cc1cc(O)c(C2=Nc3ccccc3SC(c3ccc(Cl)cc3)C2)c(=O)o1` (stereo not given)?
PDI inh: 6

Results for Cc1ccc(S(=O)(=O)N(C)C[C@@H]2Oc3ccc(NC(=O)Nc4ccc(C(F)(F)F)cc4)cc3C(=O)N([C@H](C)CO)C[C@H]2C)cc1 ?
Cneo AK release: 1; ERp5 block: 3; Statin myotox sup: -55; F508del corr: 1; DENV2 CPE: -9

How did Cc1ccc(S(=O)(=O)N[C@H]2CC[C@H](CCNC(=O)C3CCCC3)O[C@H]2CO)cc1 do in these assays?
Cneo AK release: -1; ERp5 block: -4; Statin myotox sup: 0; F508del corr: 2; DENV2 CPE: 27*

Results for CN(C)C(=O)c1cccc(-c2ccccc2[C@H]2[C@@H](C#N)N(C(=O)C3CC3)[C@H]2CO)c1 ?
ERp5 block: -3; F508del corr: 1; DENV2 CPE: 43*

Results for O=C(C1CCC1)N1CC2(C1)[C@@H](c1ccccc1)[C@@H](CO)N2C(=O)NC1CCCC1 ?
ERp5 block: -3; F508del corr: -2; DENV2 CPE: 31*

Results for O=C(C[C@@H]1CC[C@@H]2[C@H](COC[C@H](O)CN2Cc2ccc3c(c2)OCO3)O1)N1CCOCC1 ?
Cneo AK release: -1; ERp5 block: 0; Statin myotox sup: -14; F508del corr: -2; DENV2 CPE: -7

How did C[C@@H]1CN([C@H](C)CO)C(=O)c2cc(NC(=O)C3CC3)ccc2O[C@H]1CN(C)S(=O)(=O)c1ccc(Cl)cc1 do in these assays?
Cneo AK release: 14; ERp5 block: 2; Statin myotox sup: -20; F508del corr: 1; DENV2 CPE: -6

Results for CO[C@H]1CN(C)C(=O)c2ccc(NC(=O)Nc3ccccc3)cc2OC[C@@H](C)NC[C@@H]1C ?
Cneo AK release: -6; ERp5 block: -5; Statin myotox sup: 5; F508del corr: -1; DENV2 CPE: -5

Results for COc1ccccc1-c1noc(-c2cccs2)n1 ?
Cneo AK release: -3; ERp5 block: 0; Statin myotox sup: 224*; F508del corr: -4; PDI inh: -1; DENV2 CPE: -4

Results for COc1ccccc1N(CC(=O)NCCSc1ccccc1)S(=O)(=O)c1ccccc1 ?
Cneo AK release: -5; ERp5 block: -2; F508del corr: -2; PDI inh: -2; DENV2 CPE: 13

How did C[C@@H]1CCCCO[C@@H](CN(C)C(=O)Nc2ccccc2)[C@H](C)CN([C@H](C)CO)C(=O)c2cc(NC(=O)Nc3ccc(C(F)(F)F)cc3)ccc2O1 do in these assays?
ERp5 block: 6; F508del corr: 7; DENV2 CPE: -14

Results for CCOC(=O)Nc1ccc(N2CCOCC2)c(S(=O)(=O)N2CCOCC2)c1 ?
Cneo AK release: 2; ERp5 block: 4; Statin myotox sup: -11; F508del corr: 0; PDI inh: -7; DENV2 CPE: 26*

Results for CSCC[C@H](NC(=O)OC(C)(C)C)C(=O)N1CCC(C(=O)N[C@@H](C)C(=O)NC(C)c2ccccc2)CC1 (stereo not given in full) ?
Cneo AK release: 2; ERp5 block: 2; Statin myotox sup: 4; F508del corr: 4; DENV2 CPE: 8

How did C[C@@H]1CN([C@@H](C)CO)C(=O)c2cc(NS(=O)(=O)c3ccc(Cl)cc3)ccc2O[C@@H]1CN(C)S(=O)(=O)c1ccccc1 do in these assays?
Cneo AK release: 4; Statin myotox sup: -13; F508del corr: -2; DENV2 CPE: -12

What do the screens show for `COC(=O)c1ccc2nc(-c3ccccc3)c(Cc3ccsc3)n2c1`?
Cneo AK release: 0; ERp5 block: 4; Statin myotox sup: -7; F508del corr: 1; DENV2 CPE: -12

Results for Cc1ccc(S(=O)(=O)Nc2ccc3c(c2)C(=O)N([C@@H](C)CO)C[C@H](C)[C@H](CN(C)C(=O)Nc2ccccc2)OCCCC[C@@H](C)O3)cc1 ?
Cneo AK release: 1; ERp5 block: 0; F508del corr: -2; DENV2 CPE: -5

What do the screens show for `C[C@@H]1CN([C@H](C)CO)C(=O)c2cc(C#C[C@@H](C)O)cnc2O[C@@H]1CN(C)C(=O)c1ccc(F)cc1`?
Cneo AK release: -15; ERp5 block: 2; Statin myotox sup: -3; F508del corr: -1; DENV2 CPE: 7

What do the screens show for `CCOc1cc(C)c(Cl)cc1S(=O)(=O)N1CCCC1`?
Cneo AK release: -1; Statin myotox sup: 81*; PDI inh: -8
